The test system of one data set is HIV-1SF162. The data set is classed as cell-based. Conditions: human astrocytes. The procedure, abridged:
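Human astrocytes infected with R5 HIV-1SF162; infection assessed by a luciferase-based read-out of relative Tat protein expression at 18 h post-infection. Dose–response was run per compound first. Fixed levels: test compound 100 nM, CCR5 antagonist reference 100 nM, opioid antagonist reference 1.5 μM. Values are […] ± SEM of three independent experiments; statistics vs uninfected control cells.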

The next data set concerns the target hMOR (Homo sapiens, UniProt P35372). Type of data set: cell-based. Conditions: hMOR-CHO cells with Gqi5; data not shown.
The target in data set [1] is CCR5 (Homo sapiens, UniProt P51681). Description: Ca2+ flux assay in Gqi5 transfected CCR5-MOLT-4 cells. Type of data set: cell-based. Conditions: for Potency decrease in RANTES induced Ca2+ flux inhibition compared to maraviroc: relative to maraviroc. On the technique in general: Calcium flux is commonly read through the fluorescence of an indicator in the cells.
Chain of CCR5 (Homo sapiens, UniProt P51681) (P51681 whole entry): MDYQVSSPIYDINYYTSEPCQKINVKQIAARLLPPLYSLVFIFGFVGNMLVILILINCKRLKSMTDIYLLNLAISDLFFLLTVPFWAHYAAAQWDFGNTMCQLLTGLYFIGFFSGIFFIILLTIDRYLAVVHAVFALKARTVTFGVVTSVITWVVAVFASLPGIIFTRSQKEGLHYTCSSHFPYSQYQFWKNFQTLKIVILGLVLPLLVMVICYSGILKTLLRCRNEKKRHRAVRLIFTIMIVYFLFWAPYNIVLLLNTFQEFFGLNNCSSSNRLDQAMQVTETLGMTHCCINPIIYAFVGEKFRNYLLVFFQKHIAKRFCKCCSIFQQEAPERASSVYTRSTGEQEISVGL
The next data set has as its system astroglial cells. In words: Viability of astroglial cells, dual fluorescence labeling with AOPI. The data set is classed as cell-based, human. Conditions: 100 nM, data not shown.
The target of data set [2] is CCR5 (Macaca mulatta, UniProt P61813). Description: CCR5 competitive radioligand binding assay. On the set-up: species or system rhesus macaque. Conditions: relative to maraviroc.
Setting [3] is: 100 nM, R5 HIV-1SF162, 18 h post-infection.

6 molecules from paper PMC3652433 (MedChemComm, 2013) can be followed below.

Chain of hMOR (P35372 whole entry): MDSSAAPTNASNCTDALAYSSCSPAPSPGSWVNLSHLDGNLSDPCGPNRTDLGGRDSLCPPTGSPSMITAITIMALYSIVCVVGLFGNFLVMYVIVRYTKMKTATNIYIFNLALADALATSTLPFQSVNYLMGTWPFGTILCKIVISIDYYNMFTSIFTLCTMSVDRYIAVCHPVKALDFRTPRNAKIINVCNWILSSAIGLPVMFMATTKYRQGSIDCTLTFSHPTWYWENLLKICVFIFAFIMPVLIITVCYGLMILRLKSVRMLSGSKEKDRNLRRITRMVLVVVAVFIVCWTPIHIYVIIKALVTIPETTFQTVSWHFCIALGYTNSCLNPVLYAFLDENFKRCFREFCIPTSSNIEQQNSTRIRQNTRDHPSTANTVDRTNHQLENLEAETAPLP

Regarding `Cc1nnc(C(C)C)n1C1CC2CCC(C1)N2CC[C@H](NC(=O)C1CCC(F)(F)CC1)c1ccc(NC(=O)COCC(=O)NCCCCCCCNC(=O)COCC(=O)N[C@@H]2CC[C@@]3(O)[C@H]4Cc5ccc(O)c6c5[C@@]3(CCN4CC3CC3)[C@H]2O6)cc1` (some centres unmarked) [compound 1], the “Effect on viral entry / Tat expression” value in the data set on HIV-1SF162 (setting [3]) is reported as “significantly effective in inhibiting viral entry”. In addition, the “Decrease in Tat expression compared to maraviroc alone” value with HIV-1SF162 (100 nM, vs maraviroc 100 nM) is listed as “at least a two-fold decrease in Tat expression”. Also, the “MOR agonism in Ca2+ mobilization assay” value at hMOR is recorded as “No agonism was observed”. On CCR5 [1] (CCR5-MOLT-4 cells with Gqi5, data not shown), the “CCR5 agonism in Ca2+ assay” value is “no CCR5 agonism was detected”. Also, the “Potency decrease in RANTES induced Ca2+ flux inhibition compared to maraviroc” value on CCR5 [1] is “approximately 60 fold”. Further, the “Effect on viability of astroglial cells” value in the data set on astroglial cells is on record as “did not affect the viability of astroglial cells”.

Regarding `CNC(=O)COCC(=O)NCCCCCCCNC(=O)COCC(=O)N[C@@H]1CC[C@@]2(O)[C@H]3Cc4ccc(O)c5c4[C@@]2(CCN3CC2CC2)[C@H]1O5` [compound 2], at hMOR, the “MOR agonism in Ca2+ mobilization assay” value was “No agonism was observed”.

Turning to `CNC(=O)COCC(=O)NCCCCCCCNC(=O)COCC(=O)Nc1ccc([C@H](CCN2C3CCC2CC(n2c(C)nnc2C(C)C)C3)NC(=O)C2CCC(F)(F)CC2)cc1` (some centres unmarked) [compound 3], the “Potency decrease in RANTES induced Ca2+ flux inhibition compared to maraviroc” value on CCR5 [1] was about 300 fold.

Regarding `Cc1nnc(C(C)C)n1C1CC2CCC(C1)N2CC[C@H](NC(=O)C1CCC(F)(F)CC1)c1ccc(N)cc1` (some centres unmarked) [compound 4], the “Decrease in CCR5 binding affinity compared to maraviroc” value on CCR5 [2] was “approximately 65 fold”.

As to `O=C1CC[C@@]2(O)[C@H]3Cc4ccc(O)c5c4[C@@]2(CCN3CC2CC2)[C@H]1O5` [naltrexone, reference compound], the “Effect on Tat production” value in the data set on HIV-1SF162 (1.5 μM, R5 HIV-1SF162, 18 h post-infection) was “did not show significant effect on Tat production”.

For the molecule maraviroc [reference compound], the “Effect on viral entry / Tat expression” value in the data set on HIV-1SF162 (setting [3]) was “considerably inhibited viral entry”.
